Experimental data of several laboratories.
Each line is one published result; the experiments were not run side by side.
Target: Macrophage-stimulating protein receptor (MST1R, Homo sapiens, UniProt Q04912)

O=C(NCCCN1CCOCC1)c1ccc(Nc2nccc(-c3cc4ccccc4s3)n2)cc1 — remaining binding (binding; competition with immobilised ligand; 1 µM): 100%
CN(C)c1nccc(-c2cnc3ncccn23)n1 — remaining binding (binding; 1 µM): 98%
O=C(Nc1cccnn1)N1CC(C/C=C/c2cncc(Oc3ccc(C(F)(F)F)cn3)n2)C1 — remaining binding (cell-free assay; competition with immobilised ligand; 1 µM): 100%
C[C@H]1CCN(c2nccc(-c3cnn4ncccc34)n2)C1 — remaining binding (binding; 1 µM): 93%
NS(=O)(=O)c1cc(NC(=O)Cc2ccccc2)ccc1Oc1cccc(Cl)c1 — remaining binding (cell-free assay; competition with immobilised ligand; 1 µM): 97%
CN(c1nccc(-c2cnn3ncccc23)n1)C1CC1 — remaining binding (binding; 1 µM): 100%
COc1cnc(Nc2cccc(S(N)(=O)=O)c2)nc1N1CCN(c2ccccc2)CC1 — remaining binding (binding; competition with immobilised ligand; 1 µM): 99%
O=C(NCCCN1CCOCC1)c1ccc(Nc2ncc(Cl)c(-c3ccc(Cl)s3)n2)cc1 — remaining binding (binding; competition with immobilised ligand; 1 µM): 67%
O=C(NCC1CCOCC1)c1n[nH]cc1NC(=O)c1c(F)cccc1F — remaining binding (binding; competition with immobilised ligand; 1 µM): 100%
Cc1cnn2ncc(-c3ccnc(N(C)C)n3)c2c1 — remaining binding (binding; 1 µM): 71%
CNC(=O)Nc1ccc2c(c1)[C@@]1(CC2)OC(=O)N(CC(=O)N(Cc2ccc(F)cc2)[C@@H](C)C(F)(F)F)C1=O — remaining binding (cell-free assay; competition with immobilised ligand; 1 µM): 100%
C=CC(=O)N1CCC(C(=O)NCC(=O)N2CCN(c3nc(-c4cnc(N)nc4C(F)F)nc(N4CCOCC4)n3)CC2)CC1 — remaining binding (binding; competition with immobilised ligand; 1 µM): 100%
CN(C)c1nccc(-c2cnn3ncccc23)n1 — remaining binding (binding; 1 µM): 100%
Cc1cnc(Nc2ccc(C(=O)N3CCC(N4CCCC4)CC3)cc2)nc1-c1cc2ccccc2s1 — remaining binding (binding; competition with immobilised ligand; 1 µM): 83%
CNC(=O)[C@@H]1CC[C@@H](n2c(-c3ccc4cnccc4c3)nc3ccc(C(=O)NCc4cccc(C(N)=O)c4)cc32)C1 — remaining binding (binding; competition with immobilised ligand; 1 µM): 87%
CS(=O)(=O)c1cc(C2(NC(=O)c3cncc4c3cnn4-c3ccc(F)cc3)CC2)ccn1 — remaining binding (cell-free assay; competition with immobilised ligand; 1 µM): 83%
N[C@H]1CCN(c2nccc(-c3cnn4ncccc34)n2)C1 — remaining binding (binding; 1 µM): 82%
CO[C@@H](C)c1c(Nc2ccc([C@@H](N(C)C(=O)C3CCS(=O)(=O)CC3)C(F)(F)F)cc2)cnc2cc(Cl)nn12 — remaining binding (cell-free assay; competition with immobilised ligand; 1 µM): 100%
FC(F)(F)Oc1cccc(-c2cnc3ccc(-c4ccncc4)nn23)c1 — remaining binding (cell-free assay; competition with immobilised ligand; 5 µM): 79%
C[C@@H]1CN(c2cc(-c3n[nH]c4ccc(OC5(C)CC5)cc34)ncn2)C[C@H](C)O1 — remaining binding (cell-free assay; competition with immobilised ligand; 0.1 µM): 100%
CCN1CCN(Cc2ccc(C(=O)Nc3ccc(C)c(Oc4ccc5c(c4)CC(=O)N5)c3)cc2C(F)(F)F)CC1 — remaining binding (binding; competition with immobilised ligand; 1 µM): 88%
